Blank lines part the entries; values can stand above or below the compound they belong to.
Columns and labels:
[1] = target: T1, C-C chemokine receptor type 3 (Homo sapiens, UniProt P51677); experiment: Inhibitory concentration against C-C chemokine receptor type 3 using human [125I]eotaxin.
T1 sequence (P51677 whole entry): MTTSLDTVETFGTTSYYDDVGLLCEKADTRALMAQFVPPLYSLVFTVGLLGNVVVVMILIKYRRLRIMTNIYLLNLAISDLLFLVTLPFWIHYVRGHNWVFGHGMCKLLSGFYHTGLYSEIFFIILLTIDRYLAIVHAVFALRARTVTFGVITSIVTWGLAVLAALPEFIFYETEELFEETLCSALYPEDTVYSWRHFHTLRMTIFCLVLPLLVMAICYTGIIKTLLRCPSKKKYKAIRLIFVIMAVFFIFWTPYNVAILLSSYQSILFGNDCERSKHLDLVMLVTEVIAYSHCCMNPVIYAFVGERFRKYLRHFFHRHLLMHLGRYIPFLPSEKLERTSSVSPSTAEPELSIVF
Procedure, shortened: (§1)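 Displacement of 150 pM 125I-labeled human eotaxin from CHO cells (5×10^5 per well), compound 0.0001–1 μM, in RPMI 1640 with 0.5% BSA, 10 mM HEPES, 5 mM MgCl2; filter plates pretreated with 5 μg/mL protamine in PBS pH 7.2. 30 min at room temperature, vacuum filtration, three washes with binding buffer plus 0.5 M NaCl, bound label by liquid scintillation counting.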

[2] = target: 5-hydroxytryptamine receptor 2A (Homo sapiens, UniProt P28223); experiment: Inhibition of binding to serotonin 5-hydroxytryptamine 2A receptor
[3] = target: T2, C-C chemokine receptor type 3 (Homo sapiens) (UniProt P51677); experiment: Inhibitory concentration of compound against C-C chemokine receptor type 3 was determined using human [125I]eotaxin; conditions: concentration not given here; procedure, shortened: as §1
T2 sequence (whole entry): T1 sequence (P51677 whole entry)

[4] = Effective concentration determined in calcium mobilization assay; type: functional
Procedure, shortened: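 Calcium flux in 2×10^5 eosinophils preloaded with Fluo-3AM, stimulated with 10 nM eotaxin, compound 0.0001–1 μM, in RPMI 1640 with 0.1% BSA, 20 mM HEPES and 2.5 mM probenecid; fluorescence read on a fluorescent imaging plate reader.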

[5] = Effect on chemotaxis of eosinophils was determined; type: functional
[6] = target: CC chemokine receptor 3 (Homo sapiens); experiment: Binding affinity against CC chemokine receptor 3 was determined using human [125I]-eotaxin

Sequence of 5-hydroxytryptamine receptor 2A (P28223 whole entry): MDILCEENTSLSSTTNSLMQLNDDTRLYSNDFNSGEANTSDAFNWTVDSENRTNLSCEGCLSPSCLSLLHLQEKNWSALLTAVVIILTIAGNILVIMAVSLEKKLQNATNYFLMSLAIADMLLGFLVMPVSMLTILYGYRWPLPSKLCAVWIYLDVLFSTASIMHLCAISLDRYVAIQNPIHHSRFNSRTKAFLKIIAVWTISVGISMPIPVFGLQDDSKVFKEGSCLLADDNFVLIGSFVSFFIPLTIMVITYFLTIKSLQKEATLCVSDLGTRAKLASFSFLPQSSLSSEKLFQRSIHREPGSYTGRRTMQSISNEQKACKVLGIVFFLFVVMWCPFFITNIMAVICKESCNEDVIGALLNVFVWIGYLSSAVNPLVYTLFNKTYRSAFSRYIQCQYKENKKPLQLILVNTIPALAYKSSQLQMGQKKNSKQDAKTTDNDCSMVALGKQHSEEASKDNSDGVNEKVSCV

Compound: N#Cc1cccc(NC(=O)NCCCN2CCCC(Cc3ccccc3)C2)c1 (stereo unspecified)
- IC50 [1]: 41 nM
- Ki [2]: 2940 nM

Compound: COc1cccc(NC(=O)NCCCN2CCOC(Cc3ccccc3)C2)c1 (stereo unspecified)
- inhibition [3]: 14%

Compound: CC(=O)c1cccc(NC(=O)NCCCN2[C@@H]3CC[C@H]2C[C@@H](Cc2ccc(F)cc2)C3)c1 (stereo in doubt; 21)
- IC50 [1]: 7.4 nM

Compound: N#Cc1cccc(NC(=O)NCCCN2CCCC(Cc3ccc(F)cc3F)C2)c1 (stereo unspecified)
- IC50 [1]: 19 nM
- Ki [2]: 2350 nM

Compound: N#Cc1cccc(NC(=O)NCCCN2CCOC(Cc3ccccc3)C2)c1 (stereo unspecified)
- inhibition [3]: 36%

Compound: O=C(NCCCN1CCC[C@@H](Cc2ccc(F)cc2)C1)Nc1cccc(-c2cnco2)c1
- IC50 [1]: 7.9 nM

Compound: CC(=O)c1cccc(NC(=O)NCCCN2CC3(Cc4ccc(F)cc4)CCC2CC3)c1
- IC50 [1]: 39 nM

Compound: N#Cc1cccc(NC(=O)NCCCN2CCCC(Cc3ccc(C(F)(F)F)cc3)C2)c1 (stereo unspecified)
- inhibition [3]: 11%

Compound: CC(=O)c1cccc(NC(=O)NCCCN2C[C@H]3Cc4ccc(F)cc4C[C@H]3C2)c1
- IC50 [1]: 56 nM

Compound: N#Cc1cccc(NC(=O)NCCCN2CCCC(CCc3ccccc3)C2)c1 (stereo unspecified)
- inhibition [3]: 66%

Compound: CC(=O)c1cccc(NC(=O)NCCCN2C[C@@H]3Cc4ccc(F)cc4C[C@H]3C2)c1
- IC50 [1]: 49 nM

Compound: CC(=O)c1cccc(NC(=O)NCCCN2C[C@@H]3C[C@@H](c4ccc(F)cc4)[C@@H]3C2)c1
- inhibition [3]: 68%

Compound: CC(=O)c1cccc(NC(=O)NCCCN2CC3CCC2[C@H](Cc2ccc(F)cc2)C3)c1 (stereo partly specified)
- IC50 [1]: 802 nM

Compound: N#Cc1cccc(NC(=O)NCCCN2CCCC(Cc3ccc(F)cc3)C2)c1 (stereo unspecified)
- IC50 [1]: 29 nM
- Ki [2]: 2310 nM

Compound: CC(=O)c1cccc(NC(=O)NCCCN2[C@@H]3CC[C@H]2C[C@@H](Cc2ccc(F)cc2)C3)c1 (stereo in doubt; 22)
- IC50 [1]: 47 nM

Compound: N#Cc1cccc(NC(=O)NCCCN2CCC(Cc3ccc(F)cc3)CC2)c1
- Ki [2]: 167 nM

Compound: COc1cccc(CC2CCCN(CCCNC(=O)Nc3cccc(C#N)c3)C2)c1 (stereo unspecified)
- inhibition [3]: 31%

Compound: CC(=O)c1cccc(NC(=O)NCCCN2CCN(C(C)=O)C(Cc3ccc(F)cc3)C2)c1 (stereo unspecified)
- inhibition [3]: 0%

Compound: COc1cccc(NC(=O)NCCCN2CCC(Cc3ccccc3)CC2)c1
- Ki [2]: 613 nM

Compound: CC(=O)c1cccc(NC(=O)NCCCN2CCC(Cc3ccc(F)cc3)CC2)c1
- Ki [2]: 193 nM

Compound: N#Cc1cccc(NC(=O)NCCCN2CCC(Cc3ccc(F)cc3)C2)c1 (stereo unspecified)
- IC50 [1]: 31 nM
- Ki [2]: 178 nM

Compound: COc1cccc(NC(=O)NCCCN2CCCC(CCc3ccccc3)C2)c1 (stereo unspecified)
- IC50 [6]: 787 nM
- inhibition [3]: 84%

Compound: COc1cccc(NC(=O)NCCCN2CCC(Cc3ccc(F)cc3)CC2)c1
- Ki [2]: 224 nM

Compound: N#Cc1cccc(NC(=O)NCCCN2CCC(Cc3ccccc3)CC2)c1
- Ki [2]: 770 nM

Compound: O=C(NCCCN1CCC[C@@H](Cc2ccc(F)cc2)C1)Nc1cccc(-n2ccnc2)c1
- IC50 [1]: 7.1 nM

Compound: CC(=O)c1cccc(NC(=O)NCCCN2CC3CCC2[C@@H](Cc2ccc(F)cc2)C3)c1 (stereo partly specified)
- IC50 [1]: 169 nM

Compound: N#Cc1cccc(NC(=O)NCCCN2CCCC(Cc3cccc(F)c3)C2)c1 (stereo unspecified)
- IC50 [1]: 243 nM

Compound: N#Cc1cccc(NC(=O)NCCCN2CCCC(Cc3ccccc3F)C2)c1 (stereo unspecified)
- IC50 [1]: 38 nM
- Ki [2]: 2240 nM

Compound: CC(=O)c1cccc(NC(=O)NCCCN2CCC[C@H](Cc3ccc(F)cc3)C2)c1
- IC50 [1]: 39 nM

Compound: COc1cccc(NC(=O)NCCCN2CCCC(Cc3ccccc3)C2)c1 (stereo unspecified)
- IC50 [1]: 55 nM
- Ki [2]: 913 nM

Other lines, results leading:

- IC50 [1]: 1.2 nM
Compound: CCn1nnnc1-c1cccc(NC(=O)NCCCN2CCC[C@@H](Cc3ccc(F)cc3)C2)c1

- IC50 [1]: 1.2 nM
Compound: Cn1nnnc1-c1cc(NC(=O)NCCCN2CCC[C@@H](Cc3ccc(F)cc3)C2)cc(C(F)(F)F)c1

- EC50 [4]: 0.6 nM
- IC50 [1]: 0.7 nM
- EC50 [5]: < 1 nM
Compound: CNC(=O)c1cc(NC(=O)NCCCN2CCC[C@@H](Cc3ccc(F)cc3)C2)cc(-c2nnnn2C)c1

- EC50 [4]: 2.4 nM
- IC50 [1]: 2.5 nM
- EC50 [5]: 25 nM
- Ki [2]: 1350 nM
Compound: CC(=O)c1cccc(NC(=O)NCCCN2CCC[C@@H](Cc3ccc(F)cc3)C2)c1

- IC50 [1]: 3.1 nM
Compound: CC(C)n1nnnc1-c1cccc(NC(=O)NCCCN2CCC[C@@H](Cc3ccc(F)cc3)C2)c1

- IC50 [1]: 2.6 nM
Compound: CC(=O)c1cc(NC(=O)NCCCN2CCC[C@@H](Cc3ccc(F)cc3)C2)cc(-c2nnnn2C)c1

- EC50 [4]: 0.9 nM
- IC50 [1]: 1.5 nM
- EC50 [5]: 1 nM
Compound: Cc1cc(NC(=O)NCCCN2CCC[C@@H](Cc3ccc(F)cc3)C2)cc(-c2nnnn2C)c1

- EC50 [4]: 3.4 nM
- IC50 [1]: 3.1 nM
- EC50 [5]: < 1 nM
Compound: Cn1nnnc1-c1cc(Br)cc(NC(=O)NCCCN2CCC[C@@H](Cc3ccc(F)cc3)C2)c1

- EC50 [4]: 1.3 nM
- IC50 [1]: 0.6 nM
- EC50 [5]: 3.2 nM
Compound: Cn1nnnc1-c1cccc(NC(=O)NCCCN2CCC[C@@H](Cc3ccc(F)cc3)C2)c1

- EC50 [4]: 0.76 nM
- IC50 [1]: 0.7 nM
- EC50 [5]: 0.4 nM
Compound: Cn1nnnc1-c1cc(NC(=O)NCCCN2CCC[C@@H](Cc3ccc(F)cc3)C2)cc(-c2nnnn2C)c1

- IC50 [1]: 0.9 nM
Compound: Cn1nnnc1-c1cc(CO)cc(NC(=O)NCCCN2CCC[C@@H](Cc3ccc(F)cc3)C2)c1

- EC50 [4]: 45 nM
- IC50 [1]: 3.6 nM
Compound: O=C(NCCCN1CCC[C@@H](Cc2ccc(F)cc2)C1)Nc1cccc(-c2nnco2)c1

- IC50 [1]: 2.4 nM
Compound: Cn1nnnc1-c1cc(NC(=O)NCCCN2CCC[C@@H](Cc3ccc(F)cc3)C2)cc(-c2ccccc2)c1

- IC50 [1]: 1.2 nM
- EC50 [5]: 3 nM
Compound: CC(=O)c1cc(NC(=O)NCCCN2CCC[C@@H](Cc3ccc(F)cc3)C2)cc(C(C)=O)c1
